Experimental findings from PubChem BioAssay AID651999 (Sanford-Burnham Center for Chemical Genomics, 2013) are described below.

Structures are written as SMILES. “And” between values parts separate entries of the source, which are not always exact repeats. Equal entries are not always repeated. Among all 360,000 compounds or so, about 1,400 (0.39%) were called active. The sample holds actives, similar compounds and a random draw of the others, so the mix is not that of the screen.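 How the source made its calls: active means pattern-corrected inhibition above about 35%, with an unprinted fluorescence ratio check between 0.5 and 1.5 (limit read from the data, passing the limit was not always enough); inactive means the rest.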

The inhibition is the change of the read-out against control, counted positive when it falls.

Chain of COP9 signalosome complex subunit 5 (Homo sapiens) (Q92905 whole entry, looked up, one chain of several): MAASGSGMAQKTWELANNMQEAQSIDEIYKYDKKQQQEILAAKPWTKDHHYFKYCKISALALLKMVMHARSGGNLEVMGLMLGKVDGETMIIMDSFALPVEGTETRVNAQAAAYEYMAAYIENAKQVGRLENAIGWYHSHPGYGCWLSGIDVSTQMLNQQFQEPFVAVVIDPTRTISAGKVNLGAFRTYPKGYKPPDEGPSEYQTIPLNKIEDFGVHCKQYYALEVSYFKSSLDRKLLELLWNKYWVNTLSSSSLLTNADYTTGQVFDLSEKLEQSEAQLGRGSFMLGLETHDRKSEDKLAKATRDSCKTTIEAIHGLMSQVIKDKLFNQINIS

This experiment concerns the target COP9 signalosome complex subunit 5 (Homo sapiens) (UniProt Q92905). In words: inhibitors of CSN-mediated cullin deneddylation, primary screen, biochemical, fluorescence polarization, uHTS (AID 651999).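 Further: 0% = enzyme with substrate and 100% = substrate without enzyme.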 The note with it: Purified CSN, SCF-Nedd8-OG deneddylation, at 12.5 µM, active compounds read high. Put shortly: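 Assay system: HEK293T-derived human Csn5 enzyme; quantity: 0.24 nM enzyme; medium: Tris/NaCl/DTT buffer, pH 7.5; also added: substrate SCFSkp2-Nedd8OG, 10 nM; doses: 12.5 µM compound; schedule: 90 min reaction at room temperature; signal: FP; read-out: % inhibition of substrate cleavage by Csn5; benchmarks: substrate-only high control, full reaction low control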
In general terms: In fluorescence polarisation assays a small probe gives low polarisation when free and higher when bound to something large.
As for `Cc1cccc(N2C(=O)SC(SC(=Nc3ccccc3)Nc3ccccc3)C2=O)c1` (stereo not given), the inhibition is -2.12% (inactive).
As for `CC1=CC(=NNS(=O)(=O)c2ccc([N+](=O)[O-])cc2)CC(C)(C)C1`, the inhibition was 8.55% (inactive).
For the molecule `CN1CCNC(=O)C1CC(=O)N1CC=C(c2ccc(F)cc2)CC1` (stereo not given), the inhibition was -1.53% (inactive).
Take `Cc1cccc(C)c1NC(=O)C1CCCN1C(=O)OC(C)(C)C` (stereo not given): the inhibition is 1.38% (inactive).
Then `CCOC(=O)N1CCN(S(=O)(=O)N2CCCC(C(=O)NCCCN3CCC(C)CC3)C2)CC1` (stereo not given), with 2.45% (inactive).
As for `O=C(CNC(=O)c1ccccc1F)c1ccc(Br)cc1`, the inhibition is 3.53% (inactive).
Then `Cc1cccc(-c2cnc(C(O)c3ccc4ccccc4c3)[nH]2)c1` (stereo not given), with 39.3% (active); and `O=C(Cc1ccccc1)Nc1c(C(=O)N2CCCCCC2)cnn1-c1ccccc1`, with -1.5% (inactive); and `CC(=O)c1nnn(-c2ccc(Cl)cc2C#N)c1C`, with 0.92% (inactive).
For the molecule `COc1ccc(NC(=O)CSc2nc3ccccc3c(=O)n2C)cc1`, the inhibition was 81.7% (active).
Then `CNC(=O)/C(C#N)=C/c1c(F)cccc1Cl`, with -0.2% (inactive).
Then `Cn1c2c(c(=O)n(C)c1=O)[C@@H]1c3c(ccc4ccccc34)OC[C@@H]1CO2`, with 0.02% (inactive).
To `COc1cccc2c1C(=O)c1c(O)c3c(c(O)c1C2=O)CC(O)(C(C)=NNC(=O)c1ccc(Cl)c(Cl)c1)CC3OC1CC(N)C(O)C(C)O1` (stereo not given) belongs -72.5% (inactive); to `CCCNC(=O)C1(C)CCCN(Cc2cccc(C(F)(F)F)c2)C1` (stereo not given), 1.08% (inactive); to `Cc1ccc2nc(-c3ccncc3)cc(C(=O)Nc3ccc(OC(F)F)cc3)c2c1`, 42% (active).
On to `COc1ccc2[nH]c3c(C)c4cc[n+](C)cc4c(C)c3c2c1`, for which the inhibition was 102% (active).
Consider `C=CCSc1nnc(Cn2c(=O)sc3ccccc32)n1C`, for which the inhibition was 7.9% (inactive).
For the molecule `C#CCOCCOCCOCCNc1nc(N2CCOCC2)nc(N2CCN(C(=O)[C@H](Cc3ccc(O)cc3)n3cc(CCO)nn3)CC2)n1`, the inhibition was -2.16% (inactive).
In the case of `N#Cc1c(NC(=O)CCCN2C(=O)c3ccccc3C2=O)oc(-c2ccccc2)c1-c1ccccc1`, the inhibition is -3.56% (inactive).
For the molecule `CCOC(=O)C1CCN(C(=O)CC2C(=O)N(Cc3ccccc3)C(C)c3nc4ccccc4n32)CC1` (stereo not given), the inhibition is 4.78% (inactive).
In the case of `CCN(CC(=O)Nc1ccc2c(c1)OCCO2)Cc1cc(=O)oc2cc(C)c(C)cc12`, the inhibition was 4.55% (inactive).
Then `Cn1ccc(=Nc2ccc(NC(=O)c3ccc(N=c4ccn(C)c5ccc([N+](=O)[O-])cc45)cc3)cc2)cc1`, with 114% (active).
Then `CN1CCN(c2ccc(S(=O)(=O)N3CCOCC3)cc2NC(=O)CCc2ccccc2)CC1`, with 2.64% (inactive); and `O=C(NCc1ccccc1)C1=C[C@@H](c2ccc(C(F)(F)F)cc2)C[C@@H](OCc2ccc(CO)cc2)O1`, with 4.14% (inactive).
Consider `CCOC(=O)C1CCCN(CCSc2ccc(C)cc2)C1` (stereo not given), for which the inhibition is -0.91% (inactive).
Then `O=C(O[C@H]1[C@H](Cc2ccccc2)NS(=O)(=O)[C@H]2C[C@@H]3C=C[C@]12O3)c1ccc([N+](=O)[O-])cc1`, with 0.94% (inactive); and `COc1ccc(OC)c(CNC(=O)CCc2nc(-c3cccs3)no2)c1`, with 2.31% (inactive); and `Cc1cccn2c(=O)c3cc(C(=O)NC4CCCCC4)sc3nc12`, with 38.6% (active).
Then `Cc1cccc(NS(=O)(=O)c2cccc(C(=O)NNC(=O)c3ccccc3O)c2)c1`, with -6.82% (inactive); and `CCCCC(c1nnnn1CS(=O)(=O)c1ccc(C)cc1)N1CCC(C(N)=O)CC1` (stereo not given), with -2.76% (inactive).
On to `Cc1ccc(Cc2cnc(N)s2)o1`, for which the inhibition is 36.5% (active).
Then `O=c1ccc(-c2ccc(S(=O)(=O)Nc3ccccc3)o2)n[nH]1`, with 6.31% (inactive); and `CCC(C)Cn1c(O)cc2nn(-c3nc4ccccc4s3)c(=O)c-2c1C` (stereo not given), with 35.4% (active); and `COc1ccc(Nc2cc(Sc3ccc(OC)cc3)ncn2)cc1`, with -0.7% (inactive).
Then `COc1ccc(CCNC2=CC(=O)CC(C)(C)C2)cc1`, with -5.48% (inactive); and `Cn1ccnc1-c1nnn(-c2ccc(F)cc2)n1`, with -1.15% (inactive).
With `CC(=O)NS(=O)(=O)c1ccc(NC(=O)/C=C/c2ccccc2Cl)cc1`, the inhibition is 4.02% (inactive).
`C/C(=N\N=C(N)N)c1ccc(Cl)cc1`: the inhibition was -1.16% (inactive).
To `COC(=O)c1cc(NC(=O)CC2C(=O)NCCN2C(=O)c2ccc(F)cc2)cc(C(=O)OC)c1` (stereo not given) belongs 0.24% (inactive); to `O=C(O)C(c1ccccc1)N1C(=O)/C(=C\c2ccc(-c3cccc(Cl)c3)o2)SC1=S` (stereo not given), 93.7% (active).
Then `CCCSc1nc2[nH]ncc2c(=O)[nH]1`, with 0.78% (inactive); and `CN(C(=O)COc1nnc(-c2cccs2)c(-c2cccs2)n1)c1ccccc1`, with 4.69% (inactive); and `Cc1ccc(CSCC2Nc3ccc(C(=O)N4CCN(c5ccc(F)cc5)CC4)cc3NC2=O)cc1` (stereo not given), with 25.2% (inactive).
Then `CCc1nc2c(=O)[nH]cnc2o1`, with -0.47% (inactive).
In the case of `COc1ccc(NC(=O)CSc2nnc(Cc3ccccc3)c(=O)n2N)cc1`, the inhibition is 2.76% (inactive).
To `Cc1sc2ncnc(SCC(=O)Nc3ccc(CN4CCCC4)cc3)c2c1C` belongs 108% (active).
Then `CCOc1ccc(/C=C(/NC(=O)c2ccccc2)C(=O)NCCC(=O)O)cc1`, with -10.6% (inactive).
To `O=C(NCC1CCCO1)/C(=C/c1ccc(Cl)cc1)NC(=O)c1ccccc1` (stereo not given) belongs -2.86% (inactive); to `Nc1nnc2c(C(F)(F)F)nc3ccccc3n12`, 0.57% (inactive); to `Cc1cc(NS(=O)(=O)c2ccc(NC(=O)c3cccc(OC(F)F)c3)cc2)nc(C)n1`, 2.76% (inactive).
On to `O=S(=O)(Nc1ccc2ccccc2c1)N1CCCCC1`, for which the inhibition is -1.67% (inactive).
To `CCc1ccccc1OCC(=O)Nc1ccc2c(c1)OCCO2` belongs 1.42% (inactive); to `CCCNC(=O)C(=O)Nc1cc2c3c(c1)CCC(=O)N3CCC2`, -1.23% (inactive).
To `C/C(=N/NS(=O)(=O)c1ccccc1)c1ccc(NC(=O)C(F)(F)F)cc1` belongs -3.71% (inactive); to `Cc1cc(O)c(C(=O)/C=C/c2c(F)c(F)c(F)c(F)c2F)c(=O)o1`, 43.9% (active).
Take `O=C(Nc1ccc(Cl)c(Cl)c1)c1ccccc1NC(=O)C1CC=CCC1C(=O)O` (stereo not given): the inhibition is -4.09% (inactive).
Consider `Cc1ccc(NC(=O)CN(C)S(=O)(=O)c2cnc[nH]2)cc1C`, for which the inhibition was -2.5% (inactive).
Then `O=C(N/N=C/c1ccc(Cl)cc1)c1nc2ccc([N+](=O)[O-])cc2c(=O)[nH]1`, with 56.7% (active).
To `CC1(C)C=Cc2c(ccc3c2OC[C@@H](c2ccc(O)cc2O)C3)O1` belongs 1.92% (inactive).
To `O=c1c2ccccc2c(-c2ccccc2)nn1-c1ccccn1` belongs 0.93% (inactive); to `CC1(C)CC(=O)C2=C(C1)NCN(CCCN1CCOCC1)C2`, -5.59% (inactive); to `COc1ccc(S(=O)(=O)N2CCN(CC(=O)N3c4ccccc4CC3C)CC2)cc1OC` (stereo not given), 18.4% (inactive).
On to `COc1ccc(NC(=O)CC2SC(N3CCCCC3)=NC2=O)cc1OC` (stereo not given), for which the inhibition is 0.22% (inactive).
Then `C=CCc1ccc(OCCOc2cccc(/C=N/n3cnnc3)c2)c(OC)c1`, with 0.99% (inactive); and `C=CCn1c(SCc2cccc(F)c2)nc2cc(C(=O)N3CCC(C(N)=O)CC3)ccc2c1=O`, with 0.76% (inactive); and `O=C1Nc2cc(C(=O)N3CCN(c4ccc(F)cc4)CC3)ccc2NC1CSCc1cccc(F)c1` (stereo not given), with 51.2% (active).
As for `CCOc1ccc(NS(=O)(=O)c2ccc(C)c(C(N)=O)c2)cc1`, the inhibition was 8.11% (inactive).
Then `Cc1nonc1OCCn1nnnc1N`, with -0.98% (inactive).
Then `Cc1ccc(NC(=O)COc2ccc(-n3ccnc3)cc2)cc1Cl`, with 0% (inactive); and `COc1ccc(NS(=O)(=O)c2ccc(C)c(C(=O)N(C)Cc3ccc(OC)cc3OC)c2)cc1`, with 157% (active); and `CC/C(Cc1ccccc1)=N/NC(=O)CCn1nnc2ccccc21`, with 1.26% (inactive).
On to `O=C(NCCc1ccccc1)C(=O)NCC1OCCN1S(=O)(=O)c1cccs1` (stereo not given), for which the inhibition is 0% (inactive).
Then `O=C(CN1CCN(c2ncc(C(F)(F)F)cc2Cl)CC1)Nc1ccc2c(c1)OCO2`, with 4.43% (inactive).
To `CC(=O)NCCn1c(SCC(=O)Nc2ccc(C)cc2)nc2ccccc2c1=O` belongs -2.03% (inactive); to `CCOC(=O)C1(Cc2cccc(OC)c2)CCN(C(C)CC(C)(C)O)CC1` (stereo not given), 0.5% (inactive).
With `CCOc1c(Br)cc(/C=C2\C(=O)N(CCC#N)N=C2C)cc1OC`, the inhibition was 2.79% (inactive).
To `COc1ccc(C(c2nnnn2C2CCCC2)N2CCN(C/C=C/c3ccccc3)CC2)cc1` (stereo not given) belongs -3.45% (inactive).
Then `CCc1nn(CCCN2CCN(c3cccc(Cl)c3)CC2)c(=O)n1CCOc1ccccc1`, with -4.47% (inactive) and -2.79% (inactive).
To `Cc1c(CNCCc2ccccc2)c(C(=O)O)c(C)n1-c1ccccc1` belongs -2.52% (inactive); to `Cc1cccc(N2CCN(C(=O)/C=C/c3ccco3)CC2)c1C`, -6.8% (inactive).
On to `Cc1ccc(OCCNC(=O)c2cccc(S(=O)(=O)N3CCN(Cc4ccccc4)CC3)c2)cc1`, for which the inhibition is -1.93% (inactive).
Then `Cc1ccc(-c2nnc(C)c(N3CC(C)OC(C)C3)n2)cc1` (stereo not given), with 4.31% (inactive).
As for `COc1ccccc1CNC(=O)CCCNS(=O)(=O)c1cccc2nsnc12`, the inhibition was 1.39% (inactive).
To `CCCCCCCC1(C)NC(=O)N(CC(=O)Nc2cc(C)on2)C1=O` (stereo not given) belongs -7.92% (inactive); to `COC(=O)c1c(-c2cccs2)csc1NC(=O)CSc1ncnc2sc(C)c(C)c12`, -5.37% (inactive); to `Cc1cc2nc(-c3ccco3)c(Cc3cccc(F)c3)n2c(C)c1Br`, 38.5% (active).
Take `C/C(CC(=O)N1CCN(C=O)CC1)=N\NC(=O)c1ccc(Br)cc1`: the inhibition is -6.38% (inactive).
To `CC1(C)O[C@H]2CC(=O)OCC23[C@H]2CC[C@@]4(C)[C@H](c5ccoc5)OC(=O)[C@H]5O[C@]54[C@]2(C)C(=O)C[C@@H]13` (stereo not given in full) belongs -1.16% (inactive); to `CC(C)C(=O)Nc1oc(-c2ccccc2)cc1C#N`, 5.77% (inactive).
Then `COc1ccc(-n2c(SCC(=O)Nc3sc4c(c3C#N)CCCC4)nnc2-c2ccc(O)cc2)cc1`, with 50.2% (active).
